We go through seven compounds from PMC4971285 (International Journal for Parasitology: Drugs and Drug …, 2016).

Usually inhibition of growth stands for the percentage by which the read-out fell short of the control.

A short description of data set [1]: Cytotoxicity on Vero cells. To be noted: African green monkey. Type of data set: cell-based. The method in brief:
(§1)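 Vero cells kept in RPMI 1640 with 10% FBS at 37 °C, 5% CO2, seeded 1.5 × 10^4/well and cultured 24 h. Treated 72 h at 100 to 3.7 μM, with or without 30 μM heme in medium. Resazurin (0.005%) added for 4 h at 37 °C, fluorescence read at 530/600 nm. CC50 fitted from dose-response versus untreated control. Triplicates.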

The test system of the next data set is Vero cells. Put plainly: Cytotoxicity on Vero cells. It counts as cell-based. The method in brief:
as §1

The subject of a further data set is T. cruzi Y amastigotes. Put plainly: Intracellular amastigotes in infected cardiomyocytes. It counts as cell-based. To be noted: Trypanosoma cruzi, Cardiomyocyte, 72 h, read-out: Percentage of amastigote growth inhibition, 72 h of treatment with 10 μM of compounds.
Data set [2] has as its system T. cruzi Y trypomastigotes. Description: Trypomastigote viability. Type of data set: cell-based, Trypanosoma cruzi. To be noted: 30 μM compound, 24 h, with vs without 30 μM hemin. The method in brief: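 Culture-derived Y-strain trypomastigotes were collected from infected Vero supernatants at 4 dpi. Parasites (2 × 10^6/100 μl) incubated 24 h at 37 °C in RPMI 1640 with 30 μM test compound, with or without 30 μM hemin. […] Viability read by resazurin (0.005%) fluorescence at 530/600 nm. Percentage death calculated against the matching untreated or hemin-only control.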

The subject of another data set is Cardiomyocytes. Description: Cytotoxicity on primary cardiomyocytes. Type of data set: cell-based, mice. Conditions: read-out: CC50 Vero/CM, cardiomyocytes, 72 h, resazurin. The method in brief: (§2)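 Heart muscle cells were enzymatically isolated from mouse embryo myocardia and grown in DMEM with 2.5 mM CaCl2, 2% chick embryo extract, 7% FBS and 1 mM L-glutamine. Seeded 7 × 10^4/well, cultured 24 h, then treated 72 h at 100 to 3.7 μM, with or without 30 μM heme. Resazurin 0.005% for 4 h, fluorescence at 530/600 nm. CC50 fitted against untreated control. Triplicates.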

Data set [3] in a line: Cytotoxicity on primary cardiomyocytes. It counts as cell-based, mice. Conditions: mouse, primary embryonic cardiomyocytes. The method in brief: as §2
Data set [4] deals with T. cruzi Y epimastigote forms. Description: Epimastigote growth inhibition. It counts as cell-based. Conditions: Trypanosoma cruzi, 72 h, read-out: IC50 (Concentration that inhibits the growth of 50% of T. cruzi Y epimastigote forms within 72 h), 72 h, in the presence of 150 μM of heme, Probit. Put shortly: (§3)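 Log-phase Y-strain epimastigotes (5 × 10^5/mL) treated 72 h at 28 °C in BHI with folic acid, 150 μM hemin and 10% FBS, at 50, 25 and 12.5 μM. Final DMSO ≤1%. Counted in a Neubauer chamber, with motility and morphology as viability criteria. IC50 derived by probit. Selectivity index taken as cardiomyocyte CC50 divided by epimastigote IC50.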

The nature of data set [5]: Epimastigote growth inhibition. It counts as cell-based. Conditions: Trypanosoma cruzi. The method in brief: as §3

Molecules are shown by their SMILES. Where two headings read alike, the source gives them in different places.

In the case of `O=C(Cn1ccnc1[N+](=O)[O-])NCc1ccccc1` [Bz, benznidazole, reference compound], the CC50 at 72 h in data set [1] and in data set [3] was more than 100 µM each time. In addition, the CC50 was more than 100 µM with Vero cells (read-out: CC50 Vero/CM, medium without heme, 72 h, resazurin); more than 100 µM with Vero cells (read-out: CC50 Vero/CM, with 30 μM of heme, 72 h, resazurin); more than 100 µM with Cardiomyocytes (medium without heme); more than 100 µM in the data set with Cardiomyocytes (with 30 μM of heme). Further, the inhibition of growth at 10 µM in the data set with T. cruzi Y amastigotes was found to be 99.8 ± 0.4%. Besides, the “increase in activity (death of trypomastigote forms) by combination with hemin” value in data set [2] is listed as “about 1.3 fold”. The IC50 in data set [4] was found to be 5.6 ± 0.05 µM. Further, the selectivity ratio at 72 h in data set [5] was more than 17.9.

With `N#Cc1cnc2ccc(Cl)cc2c1Nc1ccccc1` [Compound 1a, 6-chloro-4-(phenylamino)quinoline-3-carbonitrile], the CC50 at 72 h in data set [1] and in data set [3] was more than 100 µM each time. For the same compound, the inhibition of growth at 10 µM with T. cruzi Y amastigotes was 45.5 ± 9%. Besides, in data set [2], the “increase in activity (death of trypomastigote forms) by combination with hemin” value was approximately 1.6 fold. Also, the IC50 in data set [4] came out at 17.6 ± 6.1 µM. In addition, the selectivity ratio at 72 h in data set [5] is more than 5.68.

For `N#Cc1cnc2ccc(Cl)cc2c1Nc1cccc(F)c1` [Compound 1b, 6-chloro-4-(3’-fluorophenylamino)quinoline-3-carbonitrile], the CC50 at 72 h was determined as 69 ± 22 µM in data set [1] and 67 ± 11.6 µM in data set [3]. The inhibition of growth at 10 µM in the data set with T. cruzi Y amastigotes was determined as 53.2 ± 10%. Also, in data set [4], the IC50 amounted to 16.6 ± 0.2 µM. Moreover, in data set [5], the selectivity ratio at 72 h stood at 4.

For `N#Cc1cnc2ccc(Cl)cc2c1Nc1ccc(F)cc1` [Compound 1c, 6-chloro-4-(4’-fluorophenylamino)quinoline-3-carbonitrile], the CC50 at 72 h in data set [1] and in data set [3] was more than 100 µM throughout. Also, the inhibition of growth at 10 µM in the data set on T. cruzi Y amastigotes stood at 52.5 ± 6%. Further, the IC50 in data set [4] was determined as 8.8 ± 1.3 µM. Moreover, the selectivity ratio at 72 h in data set [5] was more than 11.4.

In the case of `N#Cc1cnc2ccc(Cl)cc2c1Nc1ccccc1Cl` [Compound 1d, 6-chloro-4-(2’-chlorophenylamino)quinoline-3-carbonitrile], the CC50 at 72 h in data set [1] was determined as 64 ± 12.5 µM; in data set [3], 47.7 ± 13 µM. Moreover, in the data set on T. cruzi Y amastigotes, the inhibition of growth at 10 µM was 57.6 ± 8%. Also, in data set [4], the IC50 was determined as 40 ± 13.7 µM. Besides, in data set [5], the selectivity ratio at 72 h amounted to 1.19.

In the case of `N#Cc1cnc2ccc(Cl)cc2c1Nc1cccc(Cl)c1` [Compound 1e, 6-chloro-4-(3’-chlorophenylamino)quinoline-3-carbonitrile], the CC50 at 72 h was 89 ± 18 µM in data set [1] and 65.2 ± 18.5 µM in data set [3]. The inhibition of growth at 10 µM in the data set on T. cruzi Y amastigotes turned out to be 55.4 ± 7%. Besides, the IC50 in data set [4] is 15.4 ± 0.7 µM. In data set [5], the selectivity ratio at 72 h came to 4.2.

On to `N#Cc1cnc2ccc(Cl)cc2c1Nc1cccc(Br)c1` [Compound 1f, 4-(3’-bromophenylamino)-6-chloroquinoline-3-carbonitrile], for which the CC50 at 72 h in data set [1] was 71 ± 26 µM; in data set [3] it was more than 100 µM. In the data set on T. cruzi Y amastigotes, the inhibition of growth at 10 µM worked out at 60.4 ± 9%. Also, the IC50 in data set [4] was determined as 21.2 ± 14.2 µM. The selectivity ratio at 72 h in data set [5] is more than 4.7.
